PMC9582641 (Molecular Biology of the Cell, 2022)
Where no end group is shown, it is not given here. [ ]: non-standard residue; d: D form. Lys(Me3) = C[N+](C)(C)CCCC[C@H](N)C(=O)O; pT = C[C@@H](OP(=O)(O)O)[C@H](N)C(=O)O; Lys(Me2) = CN(C)CCCC[C@H](N)C(=O)O; Lys(Me) = CNCCCC[C@H](N)C(=O)O

Target: hSurvivin (Homo sapiens, UniProt O15392)
Assay: not given
Settings: ITC, pH 7.2, 25°C; ref Niedzialkowska et al. (2012); cited from earlier work

Chain of hSurvivin (O15392 whole entry): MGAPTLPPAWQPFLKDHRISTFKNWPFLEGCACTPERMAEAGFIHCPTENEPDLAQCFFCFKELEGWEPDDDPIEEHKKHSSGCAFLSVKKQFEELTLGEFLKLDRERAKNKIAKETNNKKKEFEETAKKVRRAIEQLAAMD

Molecule | –TΔS
H3(1-12): first 12 amino acids of histone H3; values from Niedzialkowska et al. (2012) | –4040 cal/mol
H3T3ph(1-12): histone H3 residues 1-12 with T3 phosphorylation; values from Niedzialkowska et al. (2012) | –2800 cal/mol

System: U2OS cells
Assay: not given
Format: cell-based
Settings: HDAC3 shRNA, immunofluorescence

Molecule | Aurora B at centromeres after HDAC3 depletion
shHDAC3: HDAC3 shRNA targeting sequence AGAAGTCCACTACCTGGTT (the letters are possibly those of the target site) | most of the Aurora B remains on noninner centromeric (chromosome arm) regions after HDAC3 depletion

System: U2OS cells
Assay: Aurora B at centromeres of interphase
Format: cell-based
Settings: interphase (S/G2) cells, immunofluorescence, ACA mask

Molecule | Aurora B localization at centromeres in interphase cells
c1cc(SSc2ccns2)sn1 [Nu9056] | leads to Aurora B localization at centromeres in interphase (S/G2) cells

System: U2OS cells
Assay: Histone H3K4ac immunoblot in U2OS cells after HAT inhibition or Tip60 depletion
Format: cell-based
Settings: U2OS cells, anti-H3K4ac immunoblot
Procedure, shortened: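 Asynchronous and nocodazole-arrested mitotic U2OS cells were treated with the Tip60 acetyltransferase inhibitor Nu9056 for 1 h. Separately, U2OS cells engineered for doxycycline-induced shRNA against Tip60 were depleted of Tip60. Histone H3 K4 acetylation was read by immunoblot with anti-H3K4ac antibody at 1:1000.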

Molecule | H3K4ac level
c1cc(SSc2ccns2)sn1 [Nu9056] | resulted in decreased H3K4ac levels
Clc1ccc(-c2csc(NN=C3CCCC3)n2)cc1 [CTPH2] | not GCN5 (CTPH2) or p300/CBP (Inhibitor VI) resulted in decreased H3K4ac levels

Same assay, conditions: mitotic U2OS cells; nocodazole arrested, Nu9056 for 1 h; immunoblot

Molecule | H3K4ac level in mitotic cells
c1cc(SSc2ccns2)sn1 [Nu9056] | also sensitive to the Tip60 inhibitor

Target: human Survivin (hSurvivin) (human, UniProt O15392 1-142)
Sequence (O15392 whole entry): as above
Assay: ITC
Settings: not given

Molecule | dH | stoichiometry N
ART[Lys(Me3)]QTARKSTG (peptide, UniProt P68431 2-13, looked up) [histone H3 peptide H3K4me3(1-12)] | -6 ± 0.7 kcal/mol | 0.83 ± 0.07
ART[Lys(Me2)]QTARKSTG (peptide, UniProt P68431 2-13, looked up) [histone H3 peptide H3K4me2(1-12)] | -2.61 ± 0.04 kcal/mol | 0.899 ± 0.01
AR[pT][Lys(Me)]QTARKSTG (peptide, UniProt P68431 2-13, looked up) [histone H3 peptide H3T3phK4me1(1-12)] | -4.692 ± 0.026 kcal/mol | 1.03 ± 0.005
ART[Lys(Me)]QTARKSTG (peptide, UniProt P68431 2-13, looked up) [histone H3 peptide H3K4me1(1-12)] | -2.68 ± 0.06 kcal/mol | 1.08 ± 0.012
AR[pT]K(Ac)QTARKSTG (peptide, UniProt P68431 2-13, looked up) [histone H3 peptide H3T3phK4ac(1-12)] | -7.3 ± 0.1 kcal/mol | 0.965 ± 0.009
AR[pT][Lys(Me2)]QTARKSTG (peptide, UniProt P68431 2-13, looked up) [histone H3 peptide H3T3phK4me2(1-12)] | -6.25 ± 0.06 kcal/mol | 0.873 ± 0.004
AR[pT][Lys(Me3)]QTARKSTG (peptide, UniProt P68431 2-13, looked up) [histone H3 peptide H3T3phK4me3(1-12)] | -4.63 ± 0.09 kcal/mol | 1.21 ± 0.02
